Rows were chosen to be rich in hits. Some 3.8% of all compounds tested hit in one or more screens of this group.
SIRT5 inh: blocks human SIRT5 desuccinylation of peptide; hit rate 1.1% among 330,000; inhibition, % at 15 µM; AID 652115; Purified SirT5, succinyl-peptide AMC, trypsin-coupled fluorescence; Q9NXA8; in the data active = inhibition above about 15%
Target sequence (Q9NXA8 whole entry, looked up): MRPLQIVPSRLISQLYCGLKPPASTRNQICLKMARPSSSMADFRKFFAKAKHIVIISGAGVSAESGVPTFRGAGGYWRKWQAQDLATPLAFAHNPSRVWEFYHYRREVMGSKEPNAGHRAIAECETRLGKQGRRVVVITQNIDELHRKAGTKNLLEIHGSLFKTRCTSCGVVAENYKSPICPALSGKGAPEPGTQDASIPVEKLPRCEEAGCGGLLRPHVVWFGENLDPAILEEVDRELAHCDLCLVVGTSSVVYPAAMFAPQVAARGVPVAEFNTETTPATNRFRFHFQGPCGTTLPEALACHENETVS
ARNT TACC3 PPI: disrupts binding between human ARNT and TACC3 | inhibition, % at 9.99 µM | hit rate 0.66% among 390,000 | AlphaScreen His-ARNT PAS-B/GST-TACC3 binding, luminescence; TACC3 fragment carries E629A point mutation;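 active = mean inhibition of replicates at least 50% and at least half of replicates each reaching 50%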
FGF22 binding: binders of recombinant human FGF22 by thermal shift; SYPRO orange fluorescence; percent of sucrose octasulfate shift, DMSO zero; hit rate 1.5% among 340,000; activity (Tm shift, normalised), % at 9.99 µM;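 active = mean Tm shift, scaled 0 neutral to 100 positive control, at about 1.3% or above, every replicate too, limit read from the data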
Target sequence (Q9HCT0 whole entry, looked up): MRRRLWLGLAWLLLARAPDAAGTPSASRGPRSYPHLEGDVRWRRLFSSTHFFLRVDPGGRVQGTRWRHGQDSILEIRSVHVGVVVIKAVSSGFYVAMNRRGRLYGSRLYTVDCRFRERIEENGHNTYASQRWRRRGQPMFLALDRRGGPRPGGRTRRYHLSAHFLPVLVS
FN deposition inh: fibronectin deposition inhibition | AH1F fibroblasts, Alexa488-fibronectin deposition fluorescence, overnight | inhibition, % at 12.6 µM | hit rate 0.086% among 350,000 | AID 743247;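 active = mean inhibition across replicates of 30% or more, regardless of how many single replicates reach that level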
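Assay system: AH1F fibroblasts assembling fluorescent fibronectin matrix; Amount: 10000 AH1F cells per well; Buffer or medium: DMEM, 2% serum; Probe or stimulus: Alexa488-fibronectin, 24 nM final in well; Doses: single compound dose, delivered by pin transfer; Incubation: 1 h adhesion, overnight exposure; Measured by: fluorescence 485/525 nm; Read-out: fibronectin deposition inhibition.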
Xi reactivation: X-chromosome reactivation activator. activation, % at 7.58 µM. XiGFP mouse fibroblasts, % GFP-positive cells imaging, 3 d; cells co-treated with 5-aza-dC sensitizer; scaled so ellipticine positive control = 100%. hit rate 0.055% among 360,000;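 active = mean normalized replicate activation at least 10% and every replicate at or above 10%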
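Assay system – SV40-immortalized XiGFP fibroblast cells, line 68-5-11 · Buffer or medium – DMEM supplemented with 5-aza-dC as sensitizing agent · Dosing – one concentration, pinned · Benchmarks – positive control ellipticine, 6 µM final · Times – 3 days compound exposure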
DENV2 CPE rescue: inhibitors of DENV2 cytopathic effect | CPE inhibition, % at 9.99 µM | DENV2-infected cells, cytopathic effect rescue, plate reader | hit rate 1.7% among 350,000; in the data active = CPE inhibition above about 20%, passing the limit was not always enough; tested in BHK-21 cells
Hits are given with their value.

COc1ccc(NC(=O)Nc2ccc3c(c2)C(=O)N([C@H](C)CO)C[C@@H](C)[C@H](CN(C)C(=O)NC(C)C)O3)cc1 was read as SIRT5 inh inactive, ARNT TACC3 PPI inactive, FGF22 binding inactive, FN deposition inh inactive, Xi reactivation inactive and DENV2 CPE rescue inactive.
For CCCCn1c(N)c(N(CCOC)C(=O)c2cc(-c3ccco3)nc3ccccc23)c(=O)[nH]c1=O the results were SIRT5 inh inactive, ARNT TACC3 PPI inactive, FGF22 binding inactive, FN deposition inh inactive, Xi reactivation inactive and DENV2 CPE rescue inactive.
Screening O=C(C[C@H]1CC[C@@H](NC(=O)Nc2cc(F)ccc2F)[C@H](CO)O1)Nc1ccc(-c2ccccc2)cc1 returned SIRT5 inh inactive, ARNT TACC3 PPI 48, FN deposition inh inactive, Xi reactivation inactive and DENV2 CPE rescue inactive.
O=S(=O)(Cc1ccccc1)N1CCCCN2[C@H](CO)[C@@H](c3ccc(-c4ccc(F)cc4)cc3)[C@H]2C1 was read as SIRT5 inh inactive, ARNT TACC3 PPI inactive, FGF22 binding inactive, Xi reactivation inactive and DENV2 CPE rescue 40.9.
C/C=C/c1ccccc1[C@H]1[C@@H](C#N)N(C(=O)NC2CCCC2)[C@H]1CO was read as SIRT5 inh inactive, FN deposition inh inactive, Xi reactivation inactive and DENV2 CPE rescue 60.5.
For CCCN(C)C[C@H]1Oc2ncc(C#CCOC)cc2C(=O)N([C@H](C)CO)C[C@H]1C the results were SIRT5 inh inactive, ARNT TACC3 PPI inactive, FGF22 binding inactive, FN deposition inh inactive, Xi reactivation inactive and DENV2 CPE rescue inactive.
`O=C1CCCCC1C(O)(C(=O)c1ccccc1)c1ccccc1` (centres undefined) gave FGF22 binding 43.3, FN deposition inh inactive, Xi reactivation inactive and DENV2 CPE rescue inactive.
Screening CC(=O)N1C[C@@H]2[C@H](c3ccccc31)[C@@H](CO)N2C(=O)c1ccc(F)cc1 returned SIRT5 inh inactive, ARNT TACC3 PPI inactive, FGF22 binding inactive, Xi reactivation inactive and DENV2 CPE rescue inactive.
`O=C(COC(=O)CNC(=O)c1ccc(Cl)cc1Cl)NC1CC1` gave ARNT TACC3 PPI inactive, FGF22 binding 43, FN deposition inh inactive, Xi reactivation inactive and DENV2 CPE rescue inactive.
Cc1ccc(-c2nnc(SCC(N)=O)n2C)cc1 was read as SIRT5 inh inactive, ARNT TACC3 PPI inactive, FGF22 binding 43, FN deposition inh inactive, Xi reactivation inactive and DENV2 CPE rescue inactive.
CN1OC[C@@H]2CN(Cc3cc(Cl)cc(Cl)c3)[C@H](c3cccc(-c4ccc(C#N)cc4)c3)C[C@@H]21 was read as SIRT5 inh inactive, FGF22 binding inactive, Xi reactivation inactive and DENV2 CPE rescue 24.
CC(=O)N(C)C[C@@H]1Oc2cc(Br)ccc2S(=O)(=O)N([C@@H](C)CO)C[C@@H]1C was read as SIRT5 inh inactive, ARNT TACC3 PPI inactive, FGF22 binding inactive, FN deposition inh inactive, Xi reactivation inactive and DENV2 CPE rescue inactive.
CCNC(=O)Nc1ccc2c(c1)C(=O)N(C)[C@H]1CC[C@@H](CC(=O)NC3CCCCC3)O[C@@H]1CO2 was read as SIRT5 inh inactive, ARNT TACC3 PPI inactive, FGF22 binding inactive, FN deposition inh inactive, Xi reactivation inactive and DENV2 CPE rescue 27.4.
`CCOC(=O)N1CCN(C(=O)c2cc(COc3ccc4ncccc4c3)on2)CC1` gave SIRT5 inh 20, FGF22 binding inactive, FN deposition inh inactive, Xi reactivation inactive and DENV2 CPE rescue inactive.
For COc1ccc(CN2CCC(=O)N([C@H](CO)c3ccccc3)CC2)cc1 the results were SIRT5 inh inactive, ARNT TACC3 PPI inactive, FGF22 binding inactive, FN deposition inh inactive, Xi reactivation inactive and DENV2 CPE rescue 26.
Oc1ccccc1C=NCCN1CCN(CCN=Cc2ccccc2O)C1c1ccccc1O (centres undefined) was read as SIRT5 inh inactive, ARNT TACC3 PPI 71.3, FGF22 binding inactive, Xi reactivation inactive and DENV2 CPE rescue inactive.
For COc1ccc(-c2cc(NC(C)=O)c3ncc(-c4cccc(C(C)=O)c4)n3c2)cc1OC the results were SIRT5 inh inactive, FGF22 binding inactive, FN deposition inh inactive, Xi reactivation inactive and DENV2 CPE rescue 48.8.

Compound activity deposited in PubChem BioAssay by Broad Institute.
